Results on 1 molecule are retold here after ChEMBL document CHEMBL1687801, “Pharmacokinetics-pharmacodynamics of a respiratory syncytial virus fusion inhibitor in the cotton rat model” (Antimicrob Agents Chemother, 2010).

Values after ≈ are worked out from the molar mass of the structure shown.

One data set relates to Plasma. Nature of the data set: Drug level in cotton rat plasma at 12.5 - 200 mg/kg, sc administered as single dose measured after 24 hrs. As to conditions: in vivo; call rule not given here. More on the design: dose 200 mg/kg, route subcutaneous. It counts as ADME, organism-based.
Data set [1] can be described thus: Drug level in Sprague-Dawley rat bronchoalveolar lavage fluid at 10 mg/kg, iv administered as single bolus dose measured after 3 hrs. It counts as ADME, organism-based, Lung. More on the design: dose 10 mg/kg, route intravenous. The note with it: read-out: Drug uptake.
Data set [2] in a line: Ratio of AUC (0 to 24 hrs) in Sprague-Dawley rat lung tissue to plasma. It counts as ADME.
In data set [3] the test system is Respiratory syncytial virus. Description: Antiviral activity against respiratory syncytial virus long strain infected in cotton rat assessed as log reduction in epithelial lining fluid viral load at 25 mg/kg, sc single dose administered 24 hrs before viral infection by plaque assay. The note with it: route subcutaneous. It counts as functional. A digest of the protocol: (§1)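 Cotton rats (60–100 g, six per dose cohort) received one s.c. dose of an aqueous slow-release nanocrystal suspension. At 24 h they were anesthetized with isoflurane and given 10⁶ PFU RSV Long intranasally in 0.1 ml. On day 4 lungs were lavaged once with 2.5 ml PBS. BALF supernatant was plaque-titrated on Vero cells (7 days, 37°C, methylene blue). Titers were urea-corrected to ELF; log reduction was taken versus untreated infected controls.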

A short description of data set [4]: AUC (0 to 24 hrs) in Sprague-Dawley rat bronchoalveolar lavage fluid at 10 mg/kg, iv administered as single bolus dose. It counts as ADME, organism-based, Lung. The note with it: in vivo. Also noted: time < 24 hr, dose 10 mg/kg, route intravenous.
In data set [5] the test system is Respiratory syncytial virus. Nature of the data set: Antiviral activity against respiratory syncytial virus long strain infected in cotton rat assessed as log reduction in epithelial lining fluid viral load at 200 mg/kg, sc single dose administered 24 hrs before viral infection by plaque assay. Type of data set: functional. The note with it: route subcutaneous. A digest of the protocol:
as §1

Data set [6] is described as follows: Drug level in Sprague-Dawley rat lung tissue at 10 mg/kg, iv administered as single bolus dose measured after 3 hrs. Type of data set: ADME, organism-based. More on the design: dose 10 mg/kg, route intravenous. The note with it: read-out: Drug uptake.
Data set [7] deals with Respiratory syncytial virus. Nature of the data set: Antiviral activity against respiratory syncytial virus long strain infected in cotton rat assessed as log reduction in epithelial lining fluid viral load at 200 mg/kg, sc single dose administered 24 hrs before viral infection by qRT-PCR assay. It counts as functional. The note with it: route subcutaneous. The method in brief:
(§2)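 Nanocrystal suspension was given as a single s.c. dose to cotton rats (six per cohort). RSV Long (10⁶ PFU) was inoculated intranasally 24 h later. On day 4, BALF from a single 2.5 ml PBS lavage was lysed with DTT and lysis buffer, and RNA was extracted with an internal control. Monoplex real-time RT-PCR was run in duplicate against an eight-point 10-fold RSV RNA standard. Titers were urea-corrected to ELF; reduction was taken versus untreated controls.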
(Quantitative PCR measures a nucleic acid by following its amplification.)

Data set [8] in a line: Clearance in Sprague-Dawley rat plasma at 10 mg/kg, iv administered as single bolus dose. More on the design: dose 10 mg/kg, route intravenous. It counts as ADME, organism-based.
Data set [9] concerns Respiratory syncytial virus. Nature of the data set: Antiviral activity against respiratory syncytial virus long strain infected in cotton rat assessed as log reduction in epithelial lining fluid viral load at 12.5 mg/kg, sc single dose administered 24 hrs before viral infection by plaque assay. Type of data set: functional. As to conditions: route subcutaneous. The method in brief: as §1

Data set [10] is described as follows: Drug level in Sprague-Dawley rat plasma at 10 mg/kg, iv administered as single bolus dose measured after 3 hrs. The note with it: read-out: Drug uptake. More on the design: dose 10 mg/kg, route intravenous. Type of data set: ADME, organism-based.
The subject of data set [11] is Respiratory syncytial virus. Nature of the data set: Antiviral activity against respiratory syncytial virus long strain infected in cotton rat assessed as log reduction in epithelial lining fluid viral load at 100 mg/kg, sc single dose administered 24 hrs before viral infection by qRT-PCR assay. It counts as functional. As to conditions: route subcutaneous. A digest of the protocol:
as §2

The test system of data set [12] is Respiratory syncytial virus. Description: microbe, parasite or virus in culture. The note with it: human respiratory syncytial virus, long, HeLaM.
Data set [13] can be described thus: Volume of distribution at steady state in Sprague-Dawley rat plasma at 10 mg/kg, iv administered as single bolus dose. Type of data set: ADME, organism-based. Also noted: dose 10 mg/kg, route intravenous. As to conditions: read-out: Vdss.
Data set [14] deals with Respiratory syncytial virus. Nature of the data set: Antiviral activity against respiratory syncytial virus long strain infected in cotton rat assessed as log reduction in epithelial lining fluid viral load at 50 mg/kg, sc single dose administered 24 hrs before viral infection by plaque assay. Type of data set: functional. The note with it: route subcutaneous. A digest of the protocol: as §1

Data set [15] relates to Respiratory syncytial virus. Description: Antiviral activity against respiratory syncytial virus long strain infected in cotton rat assessed as log reduction in epithelial lining fluid viral load at 25 mg/kg, sc single dose administered 24 hrs before viral infection by qRT-PCR assay. As to conditions: route subcutaneous. Type of data set: functional. A digest of the protocol:
as §2

A short description of data set [16]: Drug level in cotton rat epithelial lining fluid at 10 mg/kg, iv administered as single bolus dose measured after 3 hrs. It counts as ADME, organism-based. Also noted: dose 10 mg/kg, route intravenous. As to conditions: read-out: Drug uptake.
The test system of another data set is Lung. Description: AUC (0 to 24 hrs) in Sprague-Dawley rat lung tissue at 10 mg/kg, iv administered as single bolus dose. Also noted: time < 24 hr, dose 10 mg/kg, route intravenous. As to conditions: in vivo. Type of data set: ADME, organism-based.
Data set [17] is described as follows: AUC (0 to 24 hrs) in Sprague-Dawley rat plasma at 10 mg/kg, iv administered as single bolus dose. Type of data set: ADME, organism-based. More on the design: time < 24 hr, dose 10 mg/kg, route intravenous.
For data set [18], the system named is Respiratory syncytial virus. Description: Antiviral activity against respiratory syncytial virus long strain infected in cotton rat assessed as log reduction in epithelial lining fluid viral load at 100 mg/kg, sc single dose administered 24 hrs before viral infection by plaque assay. As to conditions: route subcutaneous. It counts as functional. The method in brief: as §1

In data set [19] the test system is Respiratory syncytial virus. Description: Antiviral activity against respiratory syncytial virus long strain infected in cotton rat assessed as log reduction in epithelial lining fluid viral load at 50 mg/kg, sc single dose administered 24 hrs before viral infection by qRT-PCR assay. Type of data set: functional. As to conditions: route subcutaneous. The method in brief: as §2

The test system of data set [20] is Respiratory syncytial virus. Description: Antiviral activity against respiratory syncytial virus long strain infected in cotton rat assessed as log reduction in epithelial lining fluid viral load at 12.5 mg/kg, sc single dose administered 24 hrs before viral infection by qRT-PCR assay. Type of data set: functional. The note with it: route subcutaneous. A digest of the protocol:
as §2

The test system of data set [21] is Respiratory syncytial virus. Nature of the data set: Antiviral activity against respiratory syncytial virus long strain infected in cotton rat assessed as maximum reduction in epithelial lining fluid viral load at 200 ng/ml plasma concentration. It counts as functional. Also noted: scale not given: the % may be the effect or the level left. The method in brief:
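Plasma was drawn at 24 h after single s.c. nanocrystal doses (12.5–200 mg/kg) to cotton rats, just before intranasal RSV inoculation, and assayed by LC-MS/MS. Individual day-4 plaque-assay ELF titer reductions were plotted against this plasma concentration and fitted to a simple E_max model, E = (E_max × C24h)/(C24h + EC50).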

Data set [22] in a line: Drug level in cotton rat bronchoalveolar lavage fluid at 10 mg/kg, iv administered as single bolus dose measured after 3 hrs. Type of data set: ADME, organism-based, Lung. Also noted: dose 10 mg/kg, route intravenous. The note with it: read-out: Drug uptake.

In the case of `Cc1ccc(CCCO)c(NCc2ccc3nc(NCCCN4CCOCC4)n(Cc4nc(C)ccc4O)c3c2)c1`, in the data set with Plasma, the Drug uptake entry is recorded as “Active”. Besides, the concentration at 3 h in [1] is 11 ng/mL; in data set [6] it was 9400 ng/mL; in data set [10], 63 ng/mL; in data set [16], 392 ng/mL; in [22], 23 ng/mL. The Kp in data set [2] amounted to 122. Moreover, the log10PFU/ml in data set [3] worked out at 0.3; in data set [5], 1.2; in [7] it was 2.2; in [9], 0.2; in data set [11], 1.7; in data set [14], 0.4. Moreover, the log10PFU/ml in data set [15] was 0.6; in data set [18], 0.8; in data set [19], 1.1; in [20] it was 0.5. Moreover, the AUC in data set [4] was found to be 170 ng·h/mL; in the data set with Lung it was 131000 ng·h/mL. Besides, the clearance in data set [8] was 143 mL/min/kg. The molecule further returned an EC50 in [12] of 0.07 ng/mL (≈ 0.125 nM). Also, the Vd in data set [13] came out at 55 L/kg. This molecule also gave an AUC(0-t) at 24 h in data set [17] of 1100 ng·h/mL. Also, the Activity in [21] is given as 50%.

A word on the Kp: it is tissue or fluid exposure divided by exposure in the circulation. For orientation: AUC means concentration integrated over time. As a reminder, the clearance is the rate of elimination divided by the concentration. Broadly, the EC50 is the concentration giving half of the maximal effect. One may read the AUC(0-t) as exposure summed from dosing to a finite time, without extrapolation to infinity.
